GalR3 antag: antagonists of human GalR3. O60755. HEK293 GalR3-CNG cAMP membrane potential fluorescence; galR3 body fused to GalR1 C-terminus. inhibition, % at 3 µM. 0.44% of 360,000 active. AID 651719;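 active = inhibition above the screen-wide average plus 3 SD, cut at about 13% in these data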;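 also: forskolin and galanin both at EC90 stimulate the cells; cAMP rise reported by CNG channel membrane potential dye signal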
CHO parental Ca: counter-screen: ATP calcium response change in parental CHO cells. parental CHO-K1, ATP-induced calcium, Fluo-8 fluorescence. inhibition, % at 5.6 µM. 0.63% of 330,000 active. AID 463079;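 active = inhibition above that plate's mean sample inhibition plus 3 SD, cut at about 26% in these data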
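Assay system: untransfected parental CHO cell line. Also added: ATP agonist challenge. Dosing: one dose, 5.6 µM nominal. Measured by: Fluo-8 fluorescence. Read-out: % inhibition. Benchmarks: ATP wells versus no-ATP DMSO wells. Repeats: no replicates.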
TAAR1 antagonist: human TAAR1 antagonism; Q96RJ0; CHO RD-HGA16 TAAR1, Fluo-8 calcium fluorescence, antagonist; inhibition, % at 3 µM; AID 624466; 1.5% of 360,000 active;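 active = inhibition above a per-plate cutoff, the mean inhibition of test compounds on that plate plus 3 SD, cut at about 49% in these data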
Target sequence (Q96RJ0 whole entry, looked up): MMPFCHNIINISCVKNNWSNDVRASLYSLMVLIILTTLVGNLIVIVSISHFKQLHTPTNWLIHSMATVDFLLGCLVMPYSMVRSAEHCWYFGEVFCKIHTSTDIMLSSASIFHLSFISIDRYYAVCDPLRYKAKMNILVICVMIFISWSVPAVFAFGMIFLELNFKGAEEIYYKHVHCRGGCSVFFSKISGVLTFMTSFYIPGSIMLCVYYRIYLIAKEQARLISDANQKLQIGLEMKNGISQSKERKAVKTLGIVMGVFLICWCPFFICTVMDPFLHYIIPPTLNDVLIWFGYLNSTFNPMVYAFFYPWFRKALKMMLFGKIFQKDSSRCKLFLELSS
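Test system: hTAAR1-expressing CHO RD-HGA16 cells, Gα16-coupled; Probe or stimulus: EC80 β-phenethylamine stimulus; Compound dosing: single nominal final test compound concentration of 3 µM; Timing: 140 s kinetic read after compound, 140 s after agonist; Signal: Fluo-8 calcium-sensitive fluorescence; Measure: % inhibition of agonist calcium response; Controls: DMSO and EC80 PEA controls.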
TAAR1 ag: human TAAR1 agonism; CHO RD-HGA16 TAAR1, Fluo-8 calcium fluorescence; vehicle wells 0%, saturating PEA agonist 100%; AID 624467; Q96RJ0; activation, % at 3 µM; 0.99% of 360,000 active;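 active = activation above the mean activation of all test compounds in the run plus 3 SD, cut at about 38% in these data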
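System: CHO-derived RD-HGA16 cells with stable Gα16 and human TAAR1. Times: 17-24 h plating, Fluo-8 75 min 37 °C, 30 min RT. Measured by: calcium-sensitive Fluo-8 signal, excitation 470-495, emission 515-575 nm. Read-out basis: % activation relative to PEA EC100 response. Control set: DMSO and PEA EC100. Repeats: no replicates (n 1).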
OX1R antag-1: human HCRTR1 antagonism. O43613. CHO/OX1R cells, Fluo-8 calcium fluorescence, orexin A. inhibition, % at 5 µM. 0.43% of 330,000 active;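 active = inhibition above its plate's threshold, mean inhibition of all tested compounds on the plate plus 3 SD, cut at about 37% in these data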
Target sequence (O43613 whole entry, looked up): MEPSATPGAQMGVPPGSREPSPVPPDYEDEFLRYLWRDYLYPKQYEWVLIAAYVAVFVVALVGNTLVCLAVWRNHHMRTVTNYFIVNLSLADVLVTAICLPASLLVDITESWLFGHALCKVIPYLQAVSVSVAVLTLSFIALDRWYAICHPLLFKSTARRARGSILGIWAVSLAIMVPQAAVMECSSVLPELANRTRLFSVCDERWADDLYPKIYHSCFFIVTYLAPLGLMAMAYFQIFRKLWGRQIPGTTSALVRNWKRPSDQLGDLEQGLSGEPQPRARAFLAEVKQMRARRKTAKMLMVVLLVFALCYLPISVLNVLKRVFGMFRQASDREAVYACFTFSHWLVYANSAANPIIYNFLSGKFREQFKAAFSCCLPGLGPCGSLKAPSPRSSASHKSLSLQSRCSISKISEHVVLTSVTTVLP
OX1R antag-2: OX1R (human) antagonism | OX1R-expressing cells, FRET antagonist read-out | inhibition, % at 6.6 µM | 1.8% of 330,000 active | O43613; in the data active = inhibition mostly above about 38%, no sharp cut-off; inactive = mostly below about 40%
GalR3 conf: GalR3 (human) antagonism, confirmation. 59% of 1,600 active. shares compounds with GalR3 antag. AID 652245. inhibition, % at 3 µM. HEK293 GalR3 CNG cAMP biosensor, membrane potential fluorescence; galR3 fused to GalR1 carboxy tail; challenged with forskolin and galanin at EC90;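 active = inhibition above the primary screen's cutoff, the mean inhibition of all screened compounds plus 3 SD, cut at about 13% in these data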
HEK-CNG parental: counter-screen for GalR3 antagonists: nonspecific agonists in parental HEK-CNG cells. shares compounds with GalR3 antag. HEK293-CNG parental cells, cAMP membrane potential fluorescence; normalised: DMSO wells 0%, forskolin wells 100%. activation, % at 3 µM. 10% of 1,600 active. AID 652268; in the data active = activation above about 1.3%
Each line names hits and unclear results; the compound was inactive in the other large screens (follow-up assays come after a bar, where shown). This is a sample that favours compounds with a hit; in the whole collection about 4.2% have one here.

COc1cc2c(cc1OC)-c1cc(NC3CCCCC3)nc(=O)n1CC2	GalR3 antag 44 | GalR3 conf 33 | HEK-CNG parental inactive
O=C1/C(=C\c2cccc(O)c2)SC(=S)N1Cc1ccccc1	none
O=C(O)c1ccc(COc2ccc([N+](=O)[O-])cc2Cl)cc1	none (no result: CHO parental Ca, OX1R antag-1, OX1R antag-2)
Cc1cc(S(=O)(=O)c2ccc(Cl)cc2)nc(S(=O)(=O)c2ccc(Cl)cc2)c1C#N	GalR3 antag 16, TAAR1 antagonist 68 (no result: CHO parental Ca, OX1R antag-1, OX1R antag-2) | GalR3 conf inactive | HEK-CNG parental inactive
O=C(O)c1cccc2c1C(=O)c1ccccc1-2	none
COc1cc2c(cc1OC)-c1cc(NC3CC3)nc(=O)n1CC2	none
N#Cc1cccnc1N1CCN(C(=O)c2cccc3c2C(=O)c2ccc(Cl)cc2S3(=O)=O)CC1	GalR3 antag 23, OX1R antag-2 34 | GalR3 conf 30 | HEK-CNG parental inactive
CN(C)c1ccc(N(C)C)c(C(O)(c2ccccc2)c2ccccc2)c1	none (no result: CHO parental Ca, OX1R antag-1, OX1R antag-2)
COc1cc(/C=C2\C(=O)ON=C2c2ccccc2)cc(Cl)c1O	none
Cc1cc(C)c(CN2CCN(C(=O)Cn3cnc4c(OCc5ccccc5)ncnc43)CC2)c(C)c1	GalR3 antag 98 | GalR3 conf 106 | HEK-CNG parental inactive
Cc1ccc(NC(=O)CSc2ncnc3ccccc23)cc1S(=O)(=O)N1CCCCCC1	GalR3 antag 96, CHO parental Ca 34 | GalR3 conf 108 | HEK-CNG parental inactive
Cc1ccccc1OC1(C)CCN(Cc2ccc3ccccc3c2)C1 (stereo not drawn)	none (no result: CHO parental Ca, OX1R antag-1, OX1R antag-2)
COC(=O)c1sccc1OCc1cccc(OC)c1	none
CC[C@]12C(=O)N(C)C[C@H]([C@@H]3C(=O)N(Cc4ccccc4)C(=O)[C@@H]31)N2C(=O)c1ccc(Br)cc1	none (no result: CHO parental Ca, OX1R antag-1, OX1R antag-2)
Cn1nc(C(C)(C)C)cc1C(=O)NCc1ccc2c(c1)OCO2	GalR3 antag 105.3, CHO parental Ca 47.7 | GalR3 conf 107.8 | HEK-CNG parental inactive
CN(Cc1ccccc1F)C(=O)CN1CCN(S(=O)(=O)c2ccc3c(c2)OCCCO3)CC1	none
COc1cccc(-c2cc(NC=O)c3ncc(-c4ccc(OC)c(OC)c4)n3c2)c1	GalR3 antag 37.7 (no result: CHO parental Ca, OX1R antag-1, OX1R antag-2) | GalR3 conf 39.3 | HEK-CNG parental inactive
Cn1c(NC(=O)c2ccccc2NC(=O)C(C)(C)C)nc2ccccc21	none
Cc1nnc(SCc2nc3scc(-c4ccccc4)c3c(=O)[nH]2)s1	GalR3 antag 13.6 | GalR3 conf inactive | HEK-CNG parental inactive
CC(C)Sc1nnc(-c2c[nH]c3ccccc23)n1C	none (no result: GalR3 antag)
Cc1ccc(-c2cc(C(=O)N/N=C/c3ccccc3)n[nH]2)o1	none
COc1cccc(OCc2cc(C(=O)N(C)Cc3nc4ccccc4[nH]3)no2)c1	none
Cn1cc(CN2CCCC(C(=O)Nc3cccc(-c4cc5ccccc5[nH]4)c3)C2)cn1 (stereo not drawn)	none
CCOCCOC(=O)C1=C(C)Nc2ccc(C)cc2S1	none
CCC(C(=O)NCc1ccccc1)n1c(-c2ccc3c(c2)CCO3)nc2ccccc21 (stereo not drawn)	none (no result: CHO parental Ca, OX1R antag-1, OX1R antag-2)
CCOc1cc(S(=O)(=O)NCc2ccncc2)ccc1Cl	GalR3 antag 102, CHO parental Ca 38 | GalR3 conf 126 | HEK-CNG parental inactive
COc1ccc(/C=N/Nc2nnc(C)n2N)cc1OC	none
COc1ccc(C2Nc3ccccc3C(=O)N2Cc2ccccc2)cc1OC (stereo not drawn)	none
COc1cc(C(=O)O[C@H]2CC(C)=CC[C@@]3(C)CC[C@@](O)(C(C)C)[C@H]23)ccc1O	GalR3 antag 25.8 | GalR3 conf 21.3 | HEK-CNG parental inactive
Cc1c(C(=O)NCc2ccc(C(C)C)cc2)sc(=O)n1Cc1ccc(S(=O)(=O)N(C)C)cc1	GalR3 antag 37 (no result: CHO parental Ca, OX1R antag-1, OX1R antag-2) | GalR3 conf 28 | HEK-CNG parental inactive
C/C(=N/NC(=O)CNC(=O)c1cccs1)c1ccc(Cl)cc1	none
CCOC(=O)Cc1csc(NC(=O)CSc2nc(C)cc(C)n2)n1	none
CCOC(=O)N1CCN(C(=O)CSc2ncnc3ccccc23)CC1	none
CCC(=O)Nc1ccc(F)c(Cl)c1	none (no result: GalR3 antag) | GalR3 conf inactive | HEK-CNG parental inactive
CCOC(=O)c1c(C)[nH]c(C(=O)COC(=O)/C=C/c2cccc(OC)c2OC)c1C	none
Cc1cc2c(N=NC(=O)C3CC3c3ccccc3)c(O)[nH]c2cc1Br (stereo not drawn)	none
CCC(C)Sc1ccc(-c2nc3ccc(C)cn3c2NC2CCCCC2)cc1 (stereo not drawn)	none (no result: GalR3 antag, TAAR1 antagonist, TAAR1 ag)
O=C(COC(=O)c1cccnc1)Nc1ccc2c(c1)OCO2	GalR3 antag 14 | GalR3 conf inactive | HEK-CNG parental inactive
CC(C)Oc1cccc(C(=O)C2CCCN(Cc3cnc(N4CCOCC4)s3)C2)c1 (stereo not drawn)	GalR3 antag 40 | GalR3 conf 30 | HEK-CNG parental inactive
O=C(NCCc1ccccc1)/C(=C\c1ccc([N+](=O)[O-])cc1)NC(=O)c1ccco1	none
Cc1ccc(Nc2ccc(C(=O)O)cc2N)cc1	GalR3 antag 15 | GalR3 conf inactive | HEK-CNG parental inactive
Cc1ccc(NC(=O)CSc2ncn[nH]2)cc1S(=O)(=O)N1CCOCC1	GalR3 antag 18 | GalR3 conf inactive | HEK-CNG parental inactive
COc1ccccc1NC(=O)CSC1=NC(=O)C(Cc2ccccc2)C(=O)N1 (stereo not drawn)	GalR3 antag 13 | GalR3 conf inactive | HEK-CNG parental inactive
CCOC(=O)c1c(C)[nH]c(C(=O)COC(=O)[C@H](C)NC(=O)c2ccccc2Cl)c1C	GalR3 antag 18 | GalR3 conf 14 | HEK-CNG parental inactive
CCCCCCCCN1C(=O)[C@H](CC(=O)N2CCC(c3ccccc3)CC2)C[C@@]2(C(=O)OC)CCCCC=C12	none (no result: CHO parental Ca, OX1R antag-1, OX1R antag-2)
CN(C)CC#Cc1cccc(-c2nc(C(=O)O)cc3c2[C@@H](CCO)N(S(=O)C(C)(C)C)C3)c1 (stereo partly drawn)	none (no result: CHO parental Ca, OX1R antag-1, OX1R antag-2)
CCOc1ccc(-c2c[n+]3c(n2-c2ccccc2)CCCCC3)cc1	GalR3 antag 56 | GalR3 conf 71 | HEK-CNG parental inactive
COc1ccccc1-c1cc(C(F)(F)F)nc(S(=O)(=O)CCCC(=O)Nc2cc(C)on2)n1	none
Cc1cc(C(=O)NC2CCCc3c2cnn3-c2ccc(C)c(C)c2)n(C)n1 (stereo not drawn)	GalR3 antag 99.0, CHO parental Ca 45.4 | GalR3 conf 105.1 | HEK-CNG parental inactive
O=C(Nc1ccc(Cc2nc3ccccc3s2)cc1)c1ccncc1	none
